Test results: ChEMBL document CHEMBL1275345, “Pyrazolo[1',5':1,6]pyrimido[4,5-d]pyridazin-4(3H)-ones as selective human A(1) adenosine receptor ligands” (Bioorg Med Chem, 2010)
Values belong to the compound of their own block, whether it stands above or below them.

Tests used:
Adenosine receptor A2a [1] = target: T1, Adenosine receptor A2a (Homo sapiens, UniProt P29274); test: Displacement of [3H]ZM241385 from human adenosine A2a receptor expressed in HeLa cells at 10 uM after 30 mins; format: cell-based
T1 sequence (P29274 whole entry): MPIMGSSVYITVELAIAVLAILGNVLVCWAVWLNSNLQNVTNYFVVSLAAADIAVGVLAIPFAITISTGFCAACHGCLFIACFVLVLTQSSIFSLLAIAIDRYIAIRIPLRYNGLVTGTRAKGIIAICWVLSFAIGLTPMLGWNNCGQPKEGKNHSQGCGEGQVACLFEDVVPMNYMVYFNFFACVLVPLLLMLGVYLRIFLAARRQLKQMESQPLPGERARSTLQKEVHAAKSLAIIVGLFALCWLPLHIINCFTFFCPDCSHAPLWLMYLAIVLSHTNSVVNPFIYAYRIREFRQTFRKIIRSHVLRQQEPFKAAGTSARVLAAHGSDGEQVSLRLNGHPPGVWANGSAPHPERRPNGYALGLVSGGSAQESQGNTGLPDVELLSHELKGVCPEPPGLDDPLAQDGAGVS
Summary of the method: (§1)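 [3H]ZM241385 specific binding in HeLa cells expressing human A2A receptor. Incubation at 25 °C for 30 min, followed by filtration and beta scintillation counting. Output is Ki (nM) or % inhibition at the single test concentration. Values are means of four separate assays, each performed in triplicate.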

Adenosine receptor A1 = target: T2, Adenosine receptor A1 (Homo sapiens, UniProt P30542); test: Displacement of [3H]DPCPX from human adenosine A1 receptor expressed in CHO-A1 cells after 60 mins; format: cell-based
T2 sequence (P30542 whole entry): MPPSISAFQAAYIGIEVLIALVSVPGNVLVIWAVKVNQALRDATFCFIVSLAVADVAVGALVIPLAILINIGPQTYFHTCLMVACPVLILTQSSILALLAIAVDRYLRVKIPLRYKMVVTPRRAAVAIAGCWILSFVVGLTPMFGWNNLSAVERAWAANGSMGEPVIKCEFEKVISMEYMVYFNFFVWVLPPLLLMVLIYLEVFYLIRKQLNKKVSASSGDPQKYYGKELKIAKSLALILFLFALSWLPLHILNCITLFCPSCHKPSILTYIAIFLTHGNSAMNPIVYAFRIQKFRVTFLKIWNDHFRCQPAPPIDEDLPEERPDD
Summary of the method: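 Competition binding on membranes from CHO cells expressing human A1 receptor, labelled with 2 nM [3H]DPCPX. Non-specific binding defined with (R)-PIA. Incubation at 25 °C for 60 min, then filtration and beta scintillation counting. Result given as Ki (nM) or % inhibition at the single test concentration. Means of four separate assays, each in triplicate.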

Adenosine receptor A2b [2] = target: T3, Adenosine receptor A2b (Homo sapiens, UniProt P29275); test: Displacement of [3H]DPCPX from human adenosine A2b receptor expressed in HEK293 cells after 30 mins; format: cell-based
T3 sequence (P29275 whole entry): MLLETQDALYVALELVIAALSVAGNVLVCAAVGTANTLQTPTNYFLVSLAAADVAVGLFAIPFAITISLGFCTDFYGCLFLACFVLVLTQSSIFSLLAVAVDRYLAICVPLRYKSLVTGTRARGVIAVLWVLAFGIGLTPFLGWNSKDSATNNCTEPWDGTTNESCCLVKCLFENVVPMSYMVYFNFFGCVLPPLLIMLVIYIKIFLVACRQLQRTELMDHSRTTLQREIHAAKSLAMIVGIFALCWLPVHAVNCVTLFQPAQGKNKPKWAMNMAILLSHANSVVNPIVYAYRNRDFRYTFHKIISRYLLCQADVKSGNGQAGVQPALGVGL

[3] = target: T4, Adenosine receptor A3 (Homo sapiens) (UniProt P0DMS8); test: Displacement of [3H]NECA from human adenosine A3 receptor expressed in HeLa cells at 10 uM after 180 mins; format: cell-based
T4 sequence (whole entry): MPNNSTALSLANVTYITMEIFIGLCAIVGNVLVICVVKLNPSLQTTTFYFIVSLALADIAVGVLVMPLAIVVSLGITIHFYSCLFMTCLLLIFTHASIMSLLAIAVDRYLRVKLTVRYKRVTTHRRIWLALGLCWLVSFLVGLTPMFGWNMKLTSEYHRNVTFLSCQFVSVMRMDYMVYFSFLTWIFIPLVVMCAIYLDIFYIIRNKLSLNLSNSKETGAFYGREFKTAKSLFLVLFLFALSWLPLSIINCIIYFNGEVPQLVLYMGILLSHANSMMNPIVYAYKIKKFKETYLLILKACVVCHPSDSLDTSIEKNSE
Summary of the method: (§2)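 HeLa cells expressing human A3 receptor, with displacement of [3H]NECA. Incubated at 25 °C for 180 min, then filtered and counted by beta scintillation. Ki (nM) or percentage inhibition at the single test concentration. Means of four assays, each in triplicate.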

[4] = Binding affinity to human adenosine A2 receptor
Adenosine receptor A3 [5] = target: T5, Adenosine receptor A3 (Bos taurus, UniProt Q0VC81); test: Binding affinity to bovine adenosine A3 receptor
T5 sequence (Q0VC81 whole entry): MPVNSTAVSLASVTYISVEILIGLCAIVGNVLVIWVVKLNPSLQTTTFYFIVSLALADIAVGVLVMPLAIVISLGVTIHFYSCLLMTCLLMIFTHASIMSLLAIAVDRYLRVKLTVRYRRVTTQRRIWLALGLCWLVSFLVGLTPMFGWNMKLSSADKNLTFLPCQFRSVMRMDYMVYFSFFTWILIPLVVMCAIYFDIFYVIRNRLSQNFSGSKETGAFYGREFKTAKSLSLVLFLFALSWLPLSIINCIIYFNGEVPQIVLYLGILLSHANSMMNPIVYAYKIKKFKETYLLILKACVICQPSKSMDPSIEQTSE

Adenosine receptor A2b [6] = target: T3, Adenosine receptor A2b; test: Binding affinity to human adenosine A2b receptor
Summary of the method: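 Competition binding on human A2B receptors expressed in HEK-293 cells, displacing [3H]DPCPX. Bound radioactivity was separated by filtration and counted by beta scintillation. Values are means of four separate assays, each run in triplicate.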

Homo sapiens [7] = species: Homo sapiens; test: Selectivity ratio of Ki for human adenosine A2b receptor to Ki for human A1 receptor
Adenosine receptor A2a [8] = target: T1, Adenosine receptor A2a; test: Displacement of [3H]ZM241385 from human adenosine A2a receptor expressed in HeLa cells after 30 mins; format: cell-based; summary of the method: as §1
Homo sapiens [9] = species: Homo sapiens; test: Selectivity ratio of Ki for human adenosine A2a receptor to Ki for human A1 receptor
[10] = target: T6, Adenosine receptor A2b (Homo sapiens) (UniProt P29275); test: Displacement of [3H]DPCPX from human adenosine A2b receptor expressed in HEK293 cells at 10 uM after 30 mins; format: cell-based
T6 sequence (whole entry): T3 sequence (P29275 whole entry)
Summary of the method: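 Human A2B receptor expressed in HEK-293 cells, with displacement of [3H]DPCPX. Incubated at 25 °C for 30 min, then filtered and counted by beta scintillation. Reported as Ki (nM) or percentage inhibition at the single test concentration. Means of four independent assays, each run in triplicate.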

Adenosine receptor A3 [11] = target: T7, Adenosine receptor A3 (Homo sapiens, UniProt P0DMS8); test: Displacement of [3H]NECA from human adenosine A3 receptor expressed in HeLa cells after 180 mins; format: cell-based; summary of the method: as §2
T7 sequence (P0DMS8 whole entry): T4 sequence (whole entry)

[12] = target: T8, Adenosine receptor A1 (Bos taurus) (UniProt P28190); test: Binding affinity to bovine adenosine A1 receptor at 34 uM
T8 sequence (whole entry): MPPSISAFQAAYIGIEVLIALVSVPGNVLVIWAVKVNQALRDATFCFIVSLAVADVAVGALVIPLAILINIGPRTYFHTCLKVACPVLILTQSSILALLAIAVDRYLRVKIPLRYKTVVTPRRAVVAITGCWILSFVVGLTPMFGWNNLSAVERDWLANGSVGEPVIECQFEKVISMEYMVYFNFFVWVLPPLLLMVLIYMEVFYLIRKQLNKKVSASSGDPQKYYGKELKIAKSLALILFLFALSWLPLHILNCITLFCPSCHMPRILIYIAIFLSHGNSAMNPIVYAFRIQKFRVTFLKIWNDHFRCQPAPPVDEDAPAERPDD

Bos taurus = species: Bos taurus; test: Binding affinity to bovine adenosine A2a receptor at 34 uM
[13] = Binding affinity to bovine adenosine A2a receptor; parameters: species or system Bos taurus

Compound: O=C(Cc1cccc2ccccc12)Nc1nc2nn(CCCc3ccccc3)cc2c2nc(-c3ccco3)nn12
Ki [4]: 0.8 µM
Ki (Adenosine receptor A3 [5]): 0.3 µM

Compound: COc1ccc(CCCn2ncc3c2nc(N)n2nc(-c4ccco4)nc32)cc1
Ki (Adenosine receptor A3 [5]): > 10 µM
Ki (Adenosine receptor A2b [6]): > 10 µM

Compound: Cc1nn(Cc2ccccc2)c(=O)c2ncn3nc(-c4ccsc4)cc3c12
Ki (Adenosine receptor A1): 0.0853 µM
fold change (FC) (Homo sapiens [7]): 56
Ki (Adenosine receptor A2a [8]): 7.36 µM
fold change (FC) (Homo sapiens [9]): 90
Ki (Adenosine receptor A2b [2]): 4.65 µM
inhibition [3]: < 50%

Compound: Cc1nn(C(C)c2ccccc2)c(=O)c2nc(C)n3nc(-c4ccccc4)cc3c12 (configuration not stated)
inhibition [10]: < 50%
inhibition (Adenosine receptor A2a [1]): < 50%
Ki (Adenosine receptor A3 [11]): 4.73 µM
Ki (Adenosine receptor A1): 3.08 µM

Compound: COc1ccc(-c2nc3c(O)nc4ccccc4n3n2)cc1
inhibition [12]: 0%
inhibition (Bos taurus): 8.7%

More lines, now with the values ahead:

inhibition (Adenosine receptor A2a [1]): < 50%
Ki (Adenosine receptor A1): 0.104 µM
Ki (Adenosine receptor A2b [2]): 7.56 µM
inhibition [3]: < 50%
Compound: Cc1nn(Cc2ccccc2)c(=O)c2ncn3nc(-c4ccccc4)cc3c12

Ki (Adenosine receptor A3 [5]): > 1 µM
Ki [13]: > 10 µM
Compound: O=c1c(-c2ccccc2)nnc2n(-c3ccccc3)c3ccccc3n12
